Source: ChEMBL document CHEMBL2380298, “Synthesis and antimicrobial activity of novel amphiphilic aromatic amino alcohols” (2013)

Key:
Type in all cases: functional
Staphylococcus aureus [1] = assay: Bactericidal activity against Staphylococcus aureus ATCC 29213 after 24 hrs; settings: ATCC 29213, 24 h
Method in brief: (§1)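 Bactericidal concentration: 0.1 ml from wells at the MIC dilution and the dilutions on either side was streaked onto tryptic soy agar and incubated 24 h. It was taken as the lowest drug concentration giving no growth (100% killing).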

Staphylococcus aureus [2] = assay: Antimicrobial activity against methicillin-resistant Staphylococcus aureus clinical isolate by broth dilution method
Staphylococcus aureus [3] = assay: Antimicrobial activity against methicillin-resistant Staphylococcus aureus clinical isolate 231 by broth dilution method
Staphylococcus aureus [4] = assay: Bactericidal activity against methicillin-resistant Staphylococcus aureus clinical isolate 237 after 24 hrs; settings: isolate 237, 24 h; method in brief: as §1
Staphylococcus aureus [5] = assay: Bactericidal activity against methicillin-resistant Staphylococcus aureus clinical isolate 255 after 24 hrs; settings: isolate 255, 24 h; method in brief: as §1
Staphylococcus aureus [6] = assay: Antimicrobial activity against methicillin-resistant Staphylococcus aureus clinical isolate 264 by broth dilution method
Staphylococcus aureus [7] = assay: Antimicrobial activity against methicillin-resistant Staphylococcus aureus clinical isolate 255 by broth dilution method
Candida parapsilosis = assay: Antimicrobial activity against Candida parapsilosis ATCC 90030 by broth dilution method; settings: Lodderomyces parapsilosis
Escherichia coli [8] = assay: Bactericidal activity against Escherichia coli ATCC 11229 after 24 hrs; settings: ATCC 11229, 24 h
Method in brief: (§2)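 MBC: after MIC determination, 0.1 ml from the MIC well and from two dilutions either side streaked on tryptic soy agar, incubated 24 h; MBC taken as lowest concentration giving no growth (100% kill).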

Staphylococcus aureus [9] = assay: Antimicrobial activity against methicillin-resistant Staphylococcus aureus clinical isolate 257 by broth dilution method
Staphylococcus aureus [10] = assay: Antimicrobial activity against methicillin-resistant Staphylococcus aureus clinical isolate 259 by broth dilution method
Staphylococcus aureus [11] = assay: Antimicrobial activity against methicillin-resistant Staphylococcus aureus clinical isolate 176 by broth dilution method
Escherichia coli [12] = assay: Antimicrobial activity against Escherichia coli ATCC 11229 by broth dilution method
Staphylococcus aureus [13] = assay: Bactericidal activity against methicillin-resistant Staphylococcus aureus clinical isolate 225 after 24 hrs; settings: isolate 225, 24 h; method in brief: as §1
Staphylococcus aureus [14] = assay: Bactericidal activity against methicillin-resistant Staphylococcus aureus clinical isolate 232 after 24 hrs; settings: isolate 232, 24 h; method in brief: as §1
[15] = test system: Staphylococcus epidermidis; assay: Antimicrobial activity against Staphylococcus epidermidis ATCC 12228 by broth dilution method
Staphylococcus aureus [16] = assay: Bactericidal activity against methicillin-resistant Staphylococcus aureus clinical isolate 176 after 24 hrs; settings: isolate 176, 24 h; method in brief: as §1
Staphylococcus aureus [17] = assay: Antimicrobial activity against methicillin-resistant Staphylococcus aureus clinical isolate 260 by broth dilution method
Staphylococcus aureus [18] = assay: Bactericidal activity against methicillin-resistant Staphylococcus aureus clinical isolate 178 after 24 hrs; settings: isolate 178, 24 h; method in brief: as §1
Pseudomonas aeruginosa = assay: Antimicrobial activity against Pseudomonas aeruginosa ATCC 27853 by broth dilution method
Staphylococcus aureus [19] = assay: Antimicrobial activity against methicillin-resistant Staphylococcus aureus clinical isolate 195 by broth dilution method
Staphylococcus aureus [20] = assay: Antimicrobial activity against methicillin-resistant Staphylococcus aureus clinical isolate 218 by broth dilution method
Staphylococcus aureus [21] = assay: Antimicrobial activity against methicillin-resistant Staphylococcus aureus clinical isolate 225 by broth dilution method
Staphylococcus aureus [22] = assay: Antimicrobial activity against methicillin-resistant Staphylococcus aureus clinical isolate 238 by broth dilution method
Staphylococcus aureus [23] = assay: Antimicrobial activity against methicillin-resistant Staphylococcus aureus clinical isolate 207 by broth dilution method
Staphylococcus aureus [24] = assay: Bactericidal activity against methicillin-resistant Staphylococcus aureus clinical isolate 236 after 24 hrs; settings: isolate 236, 24 h; method in brief: as §1
Candida tropicalis = assay: Antimicrobial activity against Candida tropicalis ATCC 750 by broth dilution method
Staphylococcus aureus [25] = assay: Antimicrobial activity against methicillin-resistant Staphylococcus aureus clinical isolate 178 by broth dilution method
Staphylococcus aureus [26] = assay: Bactericidal activity against methicillin-resistant Staphylococcus aureus clinical isolate 207 after 24 hrs; settings: isolate 207, 24 h; method in brief: as §1
Staphylococcus aureus [27] = assay: Bactericidal activity against methicillin-resistant Staphylococcus aureus clinical isolate 260 after 24 hrs; settings: isolate 260, 24 h; method in brief: as §1
Staphylococcus aureus [28] = assay: Bactericidal activity against methicillin-resistant Staphylococcus aureus clinical isolate 264 after 24 hrs; settings: isolate 264, 24 h; method in brief: as §1
Staphylococcus aureus [29] = assay: Antimicrobial activity against methicillin-resistant Staphylococcus aureus clinical isolate 205 by broth dilution method
Staphylococcus aureus [30] = assay: Bactericidal activity against methicillin-resistant Staphylococcus aureus clinical isolate 235 after 24 hrs; settings: isolate 235, 24 h; method in brief: as §1
[31] = test system: Staphylococcus epidermidis; assay: Bactericidal activity against Staphylococcus epidermidis ATCC 12228 after 24 hrs; settings: ATCC 12228, 24 h; method in brief: as §2
Staphylococcus aureus [32] = assay: Antimicrobial activity against methicillin-resistant Staphylococcus aureus clinical isolate 212 by broth dilution method
Candida albicans = assay: Antimicrobial activity against Candida albicans ATCC 22019 by broth dilution method
Staphylococcus aureus [33] = assay: Bactericidal activity against methicillin-resistant Staphylococcus aureus clinical isolate 259 after 24 hrs; settings: isolate 259, 24 h; method in brief: as §1
Staphylococcus aureus [34] = assay: Antimicrobial activity against methicillin-resistant Staphylococcus aureus clinical isolate 235 by broth dilution method
Staphylococcus aureus [35] = assay: Bactericidal activity against methicillin-resistant Staphylococcus aureus clinical isolate 257 after 24 hrs; settings: isolate 257, 24 h; method in brief: as §1
Staphylococcus aureus [36] = assay: Antimicrobial activity against methicillin-resistant Staphylococcus aureus clinical isolate 227 by broth dilution method
Staphylococcus aureus [37] = assay: Bactericidal activity against methicillin-resistant Staphylococcus aureus clinical isolate 215 after 24 hrs; settings: isolate 215, 24 h; method in brief: as §1
Staphylococcus aureus [38] = assay: Bactericidal activity against methicillin-resistant Staphylococcus aureus clinical isolate 195 after 24 hrs; settings: isolate 195, 24 h; method in brief: as §1
Staphylococcus aureus [39] = assay: Antimicrobial activity against methicillin-resistant Staphylococcus aureus clinical isolate 237 by broth dilution method
Staphylococcus aureus [40] = assay: Antimicrobial activity against methicillin-resistant Staphylococcus aureus clinical isolate 232 by broth dilution method
Staphylococcus aureus [41] = assay: Bactericidal activity against methicillin-resistant Staphylococcus aureus clinical isolate 238 after 24 hrs; settings: isolate 238, 24 h; method in brief: as §1
Staphylococcus aureus [42] = assay: Antimicrobial activity against methicillin-resistant Staphylococcus aureus clinical isolate 215 by broth dilution method
Staphylococcus aureus [43] = assay: Bactericidal activity against methicillin-resistant Staphylococcus aureus clinical isolate 227 after 24 hrs; settings: isolate 227, 24 h; method in brief: as §1
Staphylococcus aureus [44] = assay: Antimicrobial activity against Staphylococcus aureus ATCC 29213 by broth dilution method; settings: Staphylococcus aureus, ATCC 29213
Staphylococcus aureus [45] = assay: Antimicrobial activity against methicillin-resistant Staphylococcus aureus clinical isolate 236 by broth dilution method
Staphylococcus aureus [46] = assay: Bactericidal activity against methicillin-resistant Staphylococcus aureus clinical isolate 231 after 24 hrs; settings: isolate 231, 24 h; method in brief: as §1
Staphylococcus aureus [47] = assay: Bactericidal activity against methicillin-resistant Staphylococcus aureus clinical isolate 212 after 24 hrs; settings: isolate 212, 24 h; method in brief: as §1
Nakaseomyces glabratus = assay: Antimicrobial activity against Candida glabrata ATCC 18804 by broth dilution method

## CCCCCCCCCOc1ccc(CNC(CO)(CO)CO)cc1.Cl
Staphylococcus aureus [1]
  MBC: 16 µg/mL
Staphylococcus aureus [2]
  -logMIC: 4.529
Staphylococcus aureus [2]; Staphylococcus aureus
  MIC50: 8 µg/mL
  MIC90: 16 µg/mL
Staphylococcus aureus [3]
  MIC: 8 µg/mL
Staphylococcus aureus [4]
  MBC: 32 µg/mL
Staphylococcus aureus [5]
  MBC: 32 µg/mL
Staphylococcus aureus [6]
  MIC: 8 µg/mL
Staphylococcus aureus [7]
  MIC: 16 µg/mL
Candida parapsilosis
  MIC: 32 µg/mL
Escherichia coli [8]
  MBC: 32 µg/mL
Staphylococcus aureus [9]
  MIC: 8 µg/mL
Staphylococcus aureus [10]
  MIC: 8 µg/mL
Staphylococcus aureus [11]
  MIC: 8 µg/mL
Escherichia coli [12]
  -logMIC: 4.38
Escherichia coli [12]; Escherichia coli, ATCC 11229
  MIC: 16 µg/mL
Staphylococcus aureus [13]
  MBC: 16 µg/mL
Staphylococcus aureus [14]
  MBC: 32 µg/mL
[15]
  -logMIC: 4.68
[15]; Staphylococcus epidermidis, ATCC 12228
  MIC: 8 µg/mL
Staphylococcus aureus [16]
  MBC: 32 µg/mL
Staphylococcus aureus [17]
  MIC: 16 µg/mL
Staphylococcus aureus [18]
  MBC: 32 µg/mL
Pseudomonas aeruginosa
  MIC: > 256 µg/mL
Staphylococcus aureus [19]
  MIC: 8 µg/mL
Staphylococcus aureus [20]
  MIC: 8 µg/mL
Staphylococcus aureus [21]
  MIC: 8 µg/mL
Staphylococcus aureus [22]
  MIC: 32 µg/mL
Staphylococcus aureus [23]
  MIC: 16 µg/mL
Staphylococcus aureus [24]
  MBC: 16 µg/mL
Candida tropicalis
  MIC: 64 µg/mL
Staphylococcus aureus [25]
  MIC: 16 µg/mL
Staphylococcus aureus [26]
  MBC: 64 µg/mL
Staphylococcus aureus [27]
  MBC: 32 µg/mL
Staphylococcus aureus [28]
  MBC: 32 µg/mL
Staphylococcus aureus [29]
  MIC: 8 µg/mL
Staphylococcus aureus [30]
  MBC: 32 µg/mL
[31]
  MBC: 16 µg/mL
Staphylococcus aureus [32]
  MIC: 32 µg/mL
Candida albicans
  MIC: 4 µg/mL
Staphylococcus aureus [33]
  MBC: 32 µg/mL
Staphylococcus aureus [34]
  MIC: 8 µg/mL
Staphylococcus aureus [35]
  MBC: 64 µg/mL
Staphylococcus aureus [36]
  MIC: 16 µg/mL
Staphylococcus aureus [37]
  MBC: 32 µg/mL
Staphylococcus aureus [38]
  MBC: 32 µg/mL
Staphylococcus aureus [39]
  MIC: 16 µg/mL
Staphylococcus aureus [40]
  MIC: 16 µg/mL
Staphylococcus aureus [41]
  MBC: 32 µg/mL
Staphylococcus aureus [42]
  MIC: 16 µg/mL
Staphylococcus aureus [43]
  MBC: 64 µg/mL
Staphylococcus aureus [44]
  MIC: 8 µg/mL
Staphylococcus aureus [45]
  MIC: 8 µg/mL
Staphylococcus aureus [46]
  MBC: 32 µg/mL
Staphylococcus aureus [47]
  MBC: 64 µg/mL
Nakaseomyces glabratus
  MIC: 4 µg/mL
